TRPC6 activator – activators of mouse TRPC6 channel; Q61143; AID 2550; B-score at 10 µM; 310,000 compounds, 0.13% hits; HEK293-TRPC6 membrane potential dye fluorescence; active compounds read high;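 active means B-score of the integrated fluorescence ratio above library mean plus 3 SD, and starting fluorescence ratio within library mean plus 5 SD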;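 further: higher score means more depolarization so channel activation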
TRPC4 inh – TRPC4 (mouse) channel inhibition; B-score at 10 µM; HEK293 TRPC4beta/mu-opioid, DAMGO-evoked Fluo4 calcium flux; active compounds read low; 300,000 compounds, 0.39% hits;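 active means B-score over 3 SD under the library average, no early fluorescence shift, positive overall ratio signal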
Target sequence (Q9QUQ5 whole entry, looked up): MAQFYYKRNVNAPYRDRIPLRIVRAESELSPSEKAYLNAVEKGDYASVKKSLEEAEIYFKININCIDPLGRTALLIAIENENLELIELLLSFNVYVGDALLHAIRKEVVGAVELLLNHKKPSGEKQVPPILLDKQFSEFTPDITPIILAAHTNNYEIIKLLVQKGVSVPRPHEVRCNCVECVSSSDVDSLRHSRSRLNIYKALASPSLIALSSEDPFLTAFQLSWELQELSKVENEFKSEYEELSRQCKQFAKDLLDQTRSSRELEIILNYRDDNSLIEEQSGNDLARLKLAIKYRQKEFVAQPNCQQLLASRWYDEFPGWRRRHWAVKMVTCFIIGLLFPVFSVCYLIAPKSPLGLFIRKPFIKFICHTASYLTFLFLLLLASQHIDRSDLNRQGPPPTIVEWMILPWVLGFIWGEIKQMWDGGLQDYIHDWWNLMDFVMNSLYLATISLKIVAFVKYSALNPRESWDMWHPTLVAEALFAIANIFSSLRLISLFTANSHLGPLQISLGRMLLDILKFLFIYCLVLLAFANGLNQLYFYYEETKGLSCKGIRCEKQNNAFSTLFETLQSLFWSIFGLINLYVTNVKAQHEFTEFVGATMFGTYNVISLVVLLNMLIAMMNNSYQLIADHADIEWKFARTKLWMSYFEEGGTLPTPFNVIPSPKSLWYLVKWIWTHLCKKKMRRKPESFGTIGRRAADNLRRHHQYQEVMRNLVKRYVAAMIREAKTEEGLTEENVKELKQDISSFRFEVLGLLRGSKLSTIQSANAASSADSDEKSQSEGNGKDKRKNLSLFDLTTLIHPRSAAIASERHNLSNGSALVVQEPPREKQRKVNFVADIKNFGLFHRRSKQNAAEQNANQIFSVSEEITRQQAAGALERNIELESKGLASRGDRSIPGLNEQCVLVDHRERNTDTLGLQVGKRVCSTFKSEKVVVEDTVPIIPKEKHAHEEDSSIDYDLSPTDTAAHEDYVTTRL
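Signal: kinetic Fluo4 fluorescence imaging of calcium influx. Material: stable TRPC4beta/mu-opioid receptor HEK293 cells. Probe or stimulus: DAMGO in two steps, submaximal then maximal.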
TRPC4 agonist – opens the mouse TRPC4 cation channel; AID 2237; 310,000 compounds, 0.49% hits; B-score at 10 µM; Q9QUQ5; HEK293 TRPC4beta/mu-opioid, Fluo4 calcium fluorescence; active compounds read high;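 active means B-score above 5 SD of library B-scores, and initial fluorescence ratio not above library mean plus 5 SD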;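 further: positive B-score marks a calcium rise read as TRPC4 activation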
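Incubation: 45 min room-temperature Fluo4 loading, 110 s read / System: HEK293 cells stably co-expressing mouse TRPC4beta and mu-opioid receptor / Signal: Fluo4 fluorescence, kinetic / Control set: buffer (low) and maximal DAMGO (high) / Measure: integrated baseline-normalised fluorescence ratio, converted to per-well B score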
TRPC6 inhibitor – mouse TRPC6 channel inhibition; B-score at 10 µM; HEK293-TRPC6, membrane potential dye, ACh-evoked depolarization; active compounds read low; AID 2553; 310,000 compounds, 1.1% hits;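 active means B-score under library mean minus 3 SD, initial fluorescence not abnormally high, positive integrated signal ratio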;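 further: B-score derived from integrated fluorescence ratio over the kinetic read; more negative B-score means stronger inhibition of depolarization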
TRPC4 potent – TRPC4 (mouse) allosteric potentiation; AID 2227; Q9QUQ5; B-score at 10 µM; 310,000 compounds, 0.42% hits; HEK293 TRPC4beta/mu-opioid, DAMGO EC20, Fluo-4 Ca2+ flux; active compounds read high;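 active means B-score of calcium response area above 5 SD of library B-scores, with initial fluorescence ratio within 5 SD of library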;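 further: B-score of integrated fluorescence ratio over time as area under calcium response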
TRPC4 sel inh 2 – mouse TRPC4 off-target activity of TRPC6 inhibitors, second screen. shares compounds with TRPC6 inhibitor. HEK293 TRPC4/MOR, membrane potential dye fluorescence; channel activated by saturating DAMGO dose. inhibition, % at 10 µM. 920 compounds, 42% hits. AID 2776;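 active means compounds whose fluorescence signal differed from control wells by over 3 SD, either direction, in both duplicate plates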
TRPC4 spec – tests whether TRPC6 inhibitors also affect mouse TRPC4 | 920 compounds, 61% hits | HEK293 TRPC4/mu-opioid, membrane potential fluorescence | AID 2777 | activity change, negative = inhibition, % at 10 µM | shares compounds with TRPC6 inhibitor;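 active means rise or fall in signal beyond 3 SD of buffer-only wells in both replicate plates, either sign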;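 further: integrated kinetic ratio of fluorescence range over baseline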
HEK293 MPD ctr 2-1 – parental HEK293 nonspecific activity of TRPC6 inhibitors, second screen | parental HEK293 membrane potential dye fluorescence; maximal acetylcholine challenge after compound addition | shares compounds with TRPC6 inhibitor | signal change vs control, % at 10 µM | 920 compounds, 31% hits;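 active means membrane potential signal moving either way by over 3 SD of the maximum-effect control, in both duplicate plates, meaning non-specific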
HEK293 MPD ctr-1 – counter-screen for TRPC6 inhibitors: effect in parental HEK293 cells; parental HEK293 membrane potential dye fluorescence; shares compounds with TRPC6 inhibitor; 920 compounds, 60% hits; membrane potential signal change, % at 10 µM;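 active means membrane potential signal shifting up or down by more than 3 SD of buffer-only wells, on both duplicate plates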
HEK293 MPD ctr-2 – parental HEK293 nonspecific activity of TRPC6 modulators | 2,400 compounds, 51% hits | membrane potential dye fluorescence | membrane potential signal change, % at 10 µM | shares compounds with TRPC6 inhibitor;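 active means membrane potential signal moves up or down beyond 5 SD from buffer-only wells, on both duplicate plates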
HEK293 MPD ctr 2-2 – second counter-screen for TRPC6 modulators: effect in parental HEK293 cells. shares compounds with TRPC6 inhibitor. 2,400 compounds, 14% hits. inhibition, % at 10 µM. membrane potential dye fluorescence; after compound, maximal acetylcholine stimulation;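 active means membrane potential signal drops by more than 5 SD from the mean control signal, in both duplicate plates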;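 further: plate controls were acetylcholine ECmax control wells for no effect and buffer only wells for full effect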
TRPC4 ctr mod – mouse TRPC4 off-target activity of TRPC6 modulators | shares compounds with TRPC6 inhibitor | HEK293 TRPC4/mu-opioid, membrane potential fluorescence | percent change from control (negative = decrease, positive = increase), % at 10 µM | 2,400 compounds, 69% hits | AID 488927;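 active means membrane potential signal moved up or down beyond 5 SD of buffer control wells, in both duplicate plates, actives on both sides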;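 further: plate controls were assay buffer wells for no effect and DAMGO maximal-effect wells for full effect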
TRPC4/MOR inh 2 – second check of whether TRPC6 modulators also affect mouse TRPC4; shares compounds with TRPC6 inhibitor; HEK293 TRPC4/mu-opioid, membrane potential dye fluorescence; stimulated with maximal-effect DAMGO; inhibition, % at 10 µM; 2,400 compounds, 55% hits; AID 488928;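 active means drop in membrane potential signal beyond 5 SD of the control wells in both duplicate plates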;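 further: TRPC4 counter screen for TRPC6 hits run under conditions tuned for TRPC6 not TRPC4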
TRPC6 inh conf – confirmation of mouse TRPC6 inhibitors; inhibition, % at 10 µM; shares compounds with TRPC6 inhibitor; 3,300 compounds, 43% hits; HEK293-TRPC6, membrane potential dye, ACh-evoked depolarization; AID 488960;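 active means fluorescence ratio falls more than 5 SD below the full-stimulation control mean, in both duplicate runs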;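 further: integrated fluorescence ratio of peak minus minimum over baseline after agonist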
TRPC6 act conf – confirmation of mouse TRPC6 activators | shares compounds with TRPC6 inhibitor | HEK293-TRPC6 membrane potential dye fluorescence, FDSS | activation, % at 10 µM | 2,800 compounds, 11% hits | AID 488961;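 active means ratio signal rise beyond 5 SD above unstimulated control wells' mean, seen in both duplicate runs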;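 further: plate controls were buffer EC0 wells for no effect and acetylcholine ECmax response for full effect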
Starred values were filed as active, the others as inactive; i = inactive; / = no result shown; ! = a repeat was not active. The list is not random: actives were taken first. Their share in the collection is about 2.3%.

SMILES	TRPC6 activator	TRPC4 inh	TRPC4 agonist	TRPC6 inhibitor	TRPC4 potent	TRPC4 sel inh 2	TRPC4 spec	HEK293 MPD ctr 2-1	HEK293 MPD ctr-1	HEK293 MPD ctr-2	HEK293 MPD ctr 2-2	TRPC4 ctr mod	TRPC4/MOR inh 2	TRPC6 inh conf	TRPC6 act conf
Nc1ccc(Cl)cc1C(=O)c1ccccc1Cl	i	i	i	i	34*	/	/	/	/	/	/	/	/	/	/
Cc1nonc1OCCNCCNc1ccc([N+](=O)[O-])c2cccnc12	i	i	i	-5.1*	i	/	/	/	/	-180%*	i	-38%*	75%*	48%*	i
O=c1cc(CN2CCNCC2)nc2sccn12	i	i	i	i	i	/	/	/	/	/	/	/	/	/	/
CN1C2CCC1CC(OC(=O)c1cc(Cl)cc(Cl)c1)C2 (stereo not given)	i	i	i	i	13*	/	/	/	/	/	/	/	/	/	/
C/C(CC(c1ccccc1)c1c(O)c2ccccc2oc1=O)=N\Nc1ccc([N+](=O)[O-])cc1[N+](=O)[O-] (stereo not given)	i	i	i	i	i	/	/	/	/	/	/	/	/	/	/
C=CCN(c1ccc(C(=O)N(CC)CC)cc1)S(C)(=O)=O	i	i	i	-5.6*	i	/	/	/	/	i	i	i	i	i	i
O=C(/C=C/c1ccc(Br)cc1)NC(=S)N1C[C@H]2C[C@H](C1)c1cccc(=O)n1C2	i	i	i	i	i	/	/	/	/	/	/	/	/	/	/
Cc1ccc(OP(=O)(O)Oc2ccc(C)cc2)cc1	i	i	i	-6.5*	i	/	/	/	/	i	i	i	i	i	/
CCN1CCN(c2ncnc3ccc(Br)cc23)CC1	i	i	i	-7.6*	i	i	i	i	-192%*	/	/	/	/	i	i
Cc1cc(Cl)ccc1C(=O)C1CCCN(C2CCSCC2)C1 (stereo not given)	i	i	i	-5.8*	i	/	/	/	/	174%*	i	32%*	i	i	/
Fc1ccccc1CN1CCN(c2ccc(Cl)cc2)CC1	i	i	i	i	i	/	/	/	/	/	/	/	/	/	/
O=c1oc2ccccc2c(O)c1C(c1ccc([N+](=O)[O-])cc1)c1c(O)c2ccccc2oc1=O	i	i	i	-7.3*	i	i	i	i	-272%*	/	/	/	/	i	i
O=C(c1n[nH]c(=O)c2ccccc12)N1CCC2(CC1)OCCO2	i	i	i	i	i	/	/	/	/	/	/	/	/	/	/
O=c1cccc2n1CC1CC2CN(CC(O)CN2CC3CC(C2)c2cccc(=O)n2C3)C1 (stereo not given)	i	i	i	i	i	/	/	/	/	/	/	/	/	/	/
CCCCOc1ccc(CCN)cc1Cl	i	i	i	-6.4*	14*	/	/	/	/	82%*	i	i	52%*	60%*	/
CC(NCc1cccc(Cl)c1Cl)C(O)c1ccccc1 (stereo not given)	i	i	i	i	i	/	/	/	/	/	/	/	/	/	/
Cc1[nH]n(-c2ccccc2)c(=O)c1C(c1ccc([N+](=O)[O-])cc1)c1c(C)[nH]n(-c2ccccc2)c1=O	i	i	i	-5.9*	i	/	/	/	/	i	i	i	38%*	42%*	i
CCNC(=S)N1CCn2cccc2C1c1cccnc1 (stereo not given)	i	i	i	i	i	/	/	/	/	/	/	/	/	/	/
O=C(COc1ccccc1)NCCc1cnc[nH]1	i	i	i	i	i	/	/	/	/	/	/	/	/	/	/
COc1cc(C(=O)OC2C[C@H]3CC[C@@H](C2)N3C)ccc1O (stereo not given in full)	i	i	i	i	i	/	/	/	/	/	/	/	/	/	/
C/C(=N\NC(N)=O)c1c(O)n(C)c(=O)n(C)c1=O	i	i	i	i	i	/	/	/	/	/	/	/	/	/	/
O=[N+]([O-])c1ccc2nc(N3CCNCC3)ccc2c1	i	i	i	-5*	i	/	/	/	/	-218%*	i	-38%*	42%*	i	i
Cc1cccc(N2CCc3c2nc2ccccc2c3N)c1	i	-7*	i	-14*	i	/	/	/	/	-192%*	74%*	-49%*	98%*	81%*	i
CCn1ccnc1CN1CCCC(C(=O)c2ccc(SC)cc2)C1 (stereo not given)	i	i	i	-5*	i	/	/	/	/	i	i	15%*	i	54%*	/
C[C@@H]1C(=O)O[C@@H]2[C@H](O)C34[C@@H]5OC(=O)C3(O[C@H]3OC(=O)[C@H](O)C34[C@H](C(C)(C)C)[C@H]5O)[C@@]12O (stereo not given in full)	i	i	i	i	i	/	/	/	/	/	/	/	/	/	/
SMILES	TRPC6 activator	TRPC4 inh	TRPC4 agonist	TRPC6 inhibitor	TRPC4 potent	TRPC4 sel inh 2	TRPC4 spec	HEK293 MPD ctr 2-1	HEK293 MPD ctr-1	HEK293 MPD ctr-2	HEK293 MPD ctr 2-2	TRPC4 ctr mod	TRPC4/MOR inh 2	TRPC6 inh conf	TRPC6 act conf
CC(=O)OCC[N+](C)(C)C	15*!	i	125*	-7.9*	i	i	37%*	i	4.2%*	133%*!	66%*!	44%*	i	70%*	124%*
CN1CCC(OC(=O)C2c3ccccc3Oc3ccccc32)CC1	i	i	i	-6.8*	i	i	4.7%*	i	8.4%*	/	/	/	/	67%*	/
O=C1NC(=O)N(c2ccc(F)cc2)C(=O)/C1=C/c1ccsc1	i	i	i	-5.5*	i	/	/	/	/	i	i	i	i	i	/
CCOC(=O)C1(CCc2ccccc2)CCN(Cc2ccc3c(c2)OCCO3)CC1	i	i	i	i	i	/	/	/	/	/	/	/	/	/	/
CC12CN3CCN(CC(C3)/C1=N/NC(N)=O)C2	i	i	i	i	i	/	/	/	/	/	/	/	/	/	/
Cc1ccc2cc(CNCCc3ccccc3C)c(=O)[nH]c2c1	i	i	i	-5.1*	i	/	/	/	/	i	i	i	78%*	46%*	i

Bioassay records: PubChem BioAssay, Johns Hopkins Ion Channel Center
